ChEMBL document CHEMBL1122125, “Synthesis and in vivo antitumor activity of potential 5-fluorouracil prodrugs” (1982)

How the values were obtained:
Type in all cases: functional
Mus musculus [1] = test: Antitumor activity was determined for average 7-day weight change against P-388 leukemia in mice at a dose of 300 mg/kg
Summary of the method: (§1)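 Male B6D2F1J mice given 10⁶ P-388 cells ip on day 0, then treated ip once daily on days 1-4 (qd × 4), 5 mice per dose group. Compounds dosed in sterile saline, except one lipophilic thioether given in 10% Tween 80. Mice weighed on days 1 and 7; mean weight per mouse on day 1 and 7-day weight change reported in g and as percent.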

Mus musculus [2] = test: Antitumor activity was determined for average 7-day weight change against P-388 leukemia in mice at a dose of 340 mg/kg; summary of the method: as §1
Mus musculus [3] = test: Antitumor activity was determined for average 7-day weight change against P-388 leukemia in mice at a dose of 680 mg/kg; summary of the method: as §1
Mus musculus [4] = test: Antitumor activity was determined for average 7-day weight change against P-388 leukemia in mice at a dose of 75 mg/kg; summary of the method: as §1
Mus musculus [5] = test: Antitumor activity was determined for average weight on day 1 against P-388 leukemia in mice at a dose of 300 mg/kg
Summary of the method: (§2)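 Male B6D2F1J mice, groups of 5, inoculated ip with 10⁶ P-388 cells on day 0. Drug given ip on days 1-4 (qd × 4) in sterile saline, or in 10% Tween 80 for the poorly water-soluble thioether. Average weight per mouse recorded on day 1, with reweighing on day 7 for percent weight change. Untreated control groups had 10-17 animals per experiment.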

Mus musculus [6] = test: Antitumor activity was determined for average weight on day 1 against P-388 leukemia in mice at a dose of 340 mg/kg; summary of the method: as §2
Mus musculus [7] = test: Antitumor activity was determined for average weight on day 1 against P-388 leukemia in mice at a dose of 680 mg/kg; summary of the method: as §2
Mus musculus [8] = test: Antitumor activity was determined for average weight on day 1 against P-388 leukemia in mice at a dose of 85 mg/kg; summary of the method: as §2
Mus musculus [9] = test: Antitumor activity was determined for average 7-day weight change against P-388 leukemia in mice at a dose of 85 mg/kg; summary of the method: as §1
Mus musculus [10] = test: Antitumor activity was determined for average weight on day 1 against P-388 leukemia in mice at a dose of 170 mg/kg; summary of the method: as §2
Mus musculus [11] = test: Percent increase in life span against P-388 leukemia in mice was determined at a dose of 340 mg/kg; settings: P388
Summary of the method: (§3)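 Male B6D2F1J mice, 5 per dose group, received 10⁶ P-388 cells ip on day 0. Dosing was ip qd × 4 on days 1-4 in sterile saline, or 10% Tween 80 for the butyl thioether. Median survival times of treated (T) and untreated control (C, 10-17 mice) groups were compared: %ILS = [(T/C) − 1]100. Weights taken on days 1 and 7.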

Mus musculus [12] = test: Percent increase in life span against P-388 leukemia in mice was determined at a dose of 600 mg/kg; settings: P388; summary of the method: as §3
Mus musculus [13] = test: Percent increase in life span against P-388 leukemia in mice was determined at a dose of 680 mg/kg; settings: P388; summary of the method: as §3
Mus musculus [14] = test: Percent increase in life span against P-388 leukemia in mice was determined at a dose of 75 mg/kg; settings: P388; summary of the method: as §3
Mus musculus [15] = test: Percent increase in life span against P-388 leukemia in mice was determined at a dose of 85 mg/kg; settings: P388; summary of the method: as §3
Mus musculus [16] = test: Antitumor activity was determined for average 7-day weight change against P-388 leukemia in mice at a dose of 150 mg/kg; summary of the method: as §1
Mus musculus [17] = test: Antitumor activity was determined for average 7-day weight change against P-388 leukemia in mice at a dose of 170 mg/kg; summary of the method: as §1
Mus musculus [18] = test: Percent increase in life span against P-388 leukemia in mice was determined at a dose of 150 mg/kg; settings: P388; summary of the method: as §3
Mus musculus [19] = test: Antitumor activity was determined for survival range of mice against P-388 leukemia in mice at a dose of 600 mg/kg
Summary of the method: (§4)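 Male B6D2F1J mice implanted ip with 10⁶ P-388 cells on day 0; test agents given ip on days 1–4 (qd × 4) in sterile saline, or in 10% Tween 80 for the lipophilic thioether. Groups of 5 treated mice, with 10–17 untreated controls per experiment. Mice weighed on days 1 and 7 to give the 7-day weight change in g and %. Survival recorded in days as median and range.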

Mus musculus [20] = test: Antitumor activity was determined for survival range of mice against P-388 leukemia in mice at a dose of 680 mg/kg; summary of the method: as §4
Mus musculus [21] = test: Antitumor activity was determined for median survival of mice against P-388 leukemia in mice at a dose of 150 mg/kg; summary of the method: as §4
Mus musculus [22] = test: Antitumor activity was determined for median survival of mice against P-388 leukemia in mice at a dose of 170 mg/kg; summary of the method: as §4
Mus musculus [23] = test: Antitumor activity was determined for median survival of mice against P-388 leukemia in mice at a dose of 680 mg/kg; summary of the method: as §4
Mus musculus [24] = test: Antitumor activity was determined for median survival of mice against P-388 leukemia in mice at a dose of 85 mg/kg; summary of the method: as §4
Mus musculus [25] = test: Antitumor activity was determined for survival range of mice against P-388 leukemia in mice at a dose of 150 mg/kg; summary of the method: as §4
Mus musculus [26] = test: Antitumor activity was determined for survival range of mice against P-388 leukemia in mice at a dose of 170 mg/kg; summary of the method: as §4
Mus musculus [27] = test: Antitumor activity was determined for survival range of mice against P-388 leukemia in mice at a dose of 300 mg/kg; summary of the method: as §4
Mus musculus [28] = test: Antitumor activity was determined for survival range of mice against P-388 leukemia in mice at a dose of 340 mg/kg; summary of the method: as §4
Mus musculus [29] = test: Antitumor activity was determined for median survival of mice against P-388 leukemia in mice at a dose of 600 mg/kg; summary of the method: as §4
Mus musculus [30] = test: Antitumor activity was determined for median survival of mice against P-388 leukemia in mice at a dose of 340 mg/kg; summary of the method: as §4
Mus musculus [31] = test: Antitumor activity was determined for 7-day average percent weight change against P-388 leukemia in mice at a dose of 150 mg/kg; summary of the method: as §1
Mus musculus [32] = test: Antitumor activity was determined for 7-day average percent weight change against P-388 leukemia in mice at a dose of 170 mg/kg; summary of the method: as §1
Mus musculus [33] = test: Antitumor activity was determined for 7-day average percent weight change against P-388 leukemia in mice at a dose of 600 mg/kg; summary of the method: as §1
Mus musculus [34] = test: Antitumor activity was determined for 7-day average percent weight change against P-388 leukemia in mice at a dose of 680 mg/kg; summary of the method: as §1
Mus musculus [35] = test: Antitumor activity was determined for 7-day average percent weight change against P-388 leukemia in mice at a dose of 75 mg/kg; summary of the method: as §1
Mus musculus [36] = test: Antitumor activity was determined for 7-day average percent weight change against P-388 leukemia in mice at a dose of 85 mg/kg; summary of the method: as §1
L1210 = test: Evaluated for cytotoxicity against L1210 mouse leukemia cells; settings: read-out: ID50 (the source's name)
Summary of the method: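 L1210 murine leukemia cells in Eagle's minimal essential medium with 15% fetal calf serum, streptomycin (100 μg/mL), penicillin (100 units/mL) and 0.05 mM 2-mercaptoethanol. Cells counted by Coulter counter after 48 h exposure. ID50 is the 50% growth-inhibitory dose. Triplicate assays, standard deviation ±10%.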

## CC[C@H]1OC(n2cc(F)c(=O)[nH]c2=O)[C@H](O)[C@@H]1O (some centres not stated)
Mus musculus [1]
  Average weight: 0.6 g mouse-1
Mus musculus [2]
  Average weight: 1.4 g mouse-1
Mus musculus [3]
  Average weight: -1.4 g mouse-1
Mus musculus [4]
  Average weight: 2 g mouse-1
Mus musculus [5]
  Average weight: 23.2 g mouse-1
Mus musculus [6]
  Average weight: 27.8 g mouse-1
Mus musculus [7]
  Average weight: 25.8 g mouse-1
Mus musculus [8]
  Average weight: 26.2 g mouse-1
Mus musculus [9]
  Average weight: 1.2 g mouse-1
Mus musculus [10]
  Average weight: 26.4 g mouse-1
Mus musculus [11]
  ILS at 340 mg/kg: 45%
Mus musculus [12]
  ILS at 600 mg/kg: 63%
Mus musculus [13]
  ILS at 680 mg/kg: 54%
Mus musculus [14]
  ILS at 75 mg/kg: 36%
Mus musculus [15]
  ILS at 85 mg/kg: 18%
Mus musculus [16]
  Average weight: 1.8 g mouse-1
Mus musculus [17]
  Average weight: 1.6 g mouse-1
Mus musculus [18]
  ILS at 150 mg/kg: 54%
Mus musculus [19]
  Survival range: 17
Mus musculus [20]
  Survival range: 16
Mus musculus [21]
  Survival median: 17
Mus musculus [22]
  Survival median: 14
Mus musculus [23]
  Survival median: 17
Mus musculus [24]
  Survival median: 13
Mus musculus [25]
  Survival range: 15
Mus musculus [26]
  Survival range: 13
Mus musculus [27]
  Survival range: 17
Mus musculus [28]
  Survival range: 15
Mus musculus [29]
  Survival median: 18
Mus musculus [30]
  Survival median: 16
Mus musculus [31]
  Weight change: 7%
Mus musculus [32]
  Weight change: 6%
Mus musculus [33]
  Weight change: -10%
Mus musculus [34]
  Weight change: -5%
Mus musculus [35]
  Weight change: 9%
Mus musculus [36]
  Weight change: 5%
L1210
  IC50: 19 µM
